The text below walks through data of ChEMBL document CHEMBL1938272 (Bioorg Med Chem, 2012).

Data set [1] deals with T1, Aromatase (Homo sapiens, UniProt P11511).
T1 sequence (P11511 whole entry): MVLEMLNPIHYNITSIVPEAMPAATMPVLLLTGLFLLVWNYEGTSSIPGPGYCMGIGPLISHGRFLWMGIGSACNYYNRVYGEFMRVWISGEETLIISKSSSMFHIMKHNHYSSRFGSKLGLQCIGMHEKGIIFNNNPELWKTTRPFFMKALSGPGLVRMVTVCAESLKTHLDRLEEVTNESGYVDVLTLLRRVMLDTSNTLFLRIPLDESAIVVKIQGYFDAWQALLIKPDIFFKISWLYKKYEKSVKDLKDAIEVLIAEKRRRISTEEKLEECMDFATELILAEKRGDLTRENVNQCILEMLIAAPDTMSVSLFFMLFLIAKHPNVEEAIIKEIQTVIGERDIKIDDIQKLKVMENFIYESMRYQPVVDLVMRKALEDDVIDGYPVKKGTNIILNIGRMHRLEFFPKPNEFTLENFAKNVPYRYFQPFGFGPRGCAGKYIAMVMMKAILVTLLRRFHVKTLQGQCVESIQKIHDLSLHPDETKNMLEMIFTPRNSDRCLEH
To be noted: 2 h, read-out: Imax.

In data set [2] the test system is RAW264.7. Kind of data set: Antiinflammatory activity in mouse RAW264.7 cells assessed as inhibition of LPS-induced NO production at 40 uM preincubated for 30 mins before LPS challenge by Griess method.
The subject of data set [3] is HEK293. Kind of data set: Inhibition of TNFalpha-activated NF-kappaB expressed in HEK293 cells at 50 uM by luciferase reporter gene assay. It is filed as cell-based.
In data set [4] the target is T1, Aromatase. Kind of data set: Ratio of trans-resveratrol IC50 to compound IC50 for human aromatase.
For data set [5], the system named is Radical scavenging activity. Kind of data set: Antioxidant activity assessed as DPPH free radical scavenging activity at 400 uM after 30 mins by spectrophotometry. It is filed as functional.
In data set [6] the target is NAD(P)H dehydrogenase [quinone] 1 (Mus musculus) (UniProt Q64669). Kind of data set: Induction of QR1-mediated cytoprotective activity in mouse Hepa-1c1c7 cells at 50 uM assessed as cell survival. It is filed as cell-based.
The target of data set [7] is T1, Aromatase.
Data set [8] concerns the target NAD(P)H dehydrogenase [quinone] 1 (Mus musculus) (UniProt Q64669). Kind of data set: Induction of QR1 activity in mouse Hepa-1c1c7 cells using MTT as substrate by spectrophotometry. The format is cell-based. In outline: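 Mouse hepatoma Hepa 1c1c7 cells were incubated with compound, then permeabilised with digitonin. QR1 activity was read as MTT reduction to formazan at 595 nm, with crystal violet total protein run in parallel. Induction ratio is activity versus control; CD is the concentration doubling activity, derived only when the ratio is above 2.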

The target is the same in data set [9]. Kind of data set: Induction of QR1-mediated cytoprotective activity in mouse TAOc1 mutant Hepa cells at 50 uM assessed as cell survival. It is filed as cell-based.
The target is the same in data set [10]. Kind of data set: Induction of QR1-mediated cytoprotective activity in mouse BPrc1 cells at 50 uM assessed as cell survival. The format is cell-based.

Chain of NAD(P)H dehydrogenase [quinone] 1 (Mus musculus) (Q64669 whole entry): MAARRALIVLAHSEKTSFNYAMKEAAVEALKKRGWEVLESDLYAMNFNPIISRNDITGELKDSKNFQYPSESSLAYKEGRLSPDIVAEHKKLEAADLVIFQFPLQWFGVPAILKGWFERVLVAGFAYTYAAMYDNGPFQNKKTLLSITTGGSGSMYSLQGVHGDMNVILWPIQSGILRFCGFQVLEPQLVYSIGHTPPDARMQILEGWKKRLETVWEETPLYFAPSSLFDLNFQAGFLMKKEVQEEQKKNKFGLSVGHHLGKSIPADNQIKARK

As for `c1cc(-c2nsc(-c3ccncc3)n2)ccn1`, in data set [1], the inhibition at 50 µM turned out to be 98%. The inhibition at 40 µM in data set [2] turned out to be 0.9%. The inhibition was 7.2% in data set [3] and -35.6% in data set [5]. The “Ratio IC50” value in [4] was 30. The Survival in data set [6] was found to be 86.6%. In addition, the IC50 in data set [7] is 800 nM.

Regarding `c1cncc(-c2nsc(-c3cccnc3)n2)c1`, the inhibition at 50 µM in data set [1] came out at 97.2%. Besides, the inhibition at 40 µM in data set [2] amounted to 1.3%. In addition, the inhibition in [3] was 30.9%. For the same molecule, in [4], the Ratio IC50 was found to be 125. For the same molecule, the Survival came to 73.5% in data set [6], 71.6% in data set [9] and 87.8% in data set [10]. The molecule also had a CD in [8] of 53.1 µM. In data set [7], the half-inhibitory concentration (IC50) was determined as 200 nM.
